Experiments:
[1] = Partition coefficient (logP); settings: octanol/water
[2] = biological target: T1, Cysteinyl leukotriene receptor 1 (Cavia porcellus, UniProt Q2NNR5); test: Inhibition constant for displacement of [3H]LTD4 on guinea pig lung parenchymal membranes; format: tissue-based, Lung parenchyma
T1 sequence (Q2NNR5 whole entry): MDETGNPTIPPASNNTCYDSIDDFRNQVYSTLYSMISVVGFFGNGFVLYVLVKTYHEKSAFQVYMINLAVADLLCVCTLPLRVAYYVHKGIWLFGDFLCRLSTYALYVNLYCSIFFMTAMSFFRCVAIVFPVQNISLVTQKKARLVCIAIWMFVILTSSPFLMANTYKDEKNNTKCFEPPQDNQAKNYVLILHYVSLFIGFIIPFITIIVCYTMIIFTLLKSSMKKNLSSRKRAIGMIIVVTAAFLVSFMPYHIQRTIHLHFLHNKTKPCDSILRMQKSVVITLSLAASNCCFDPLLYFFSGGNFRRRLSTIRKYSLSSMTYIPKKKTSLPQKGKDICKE
Outline: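 Guinea pig lung parenchymal membranes; competitive displacement of [3H]LTD4. Ki taken as mean of two experiments, each run in duplicate on separate membrane batches.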

[3] = system: Cavia porcellus; test: Inhibition of protection from LTD4-induced dyspnea in a conscious guinea pig administered through oral route at a dose of 3 umol/kg; format: functional
[4] = biological target: T2, Cysteinyl leukotriene receptor 1 (Cavia porcellus) (UniProt Q2NNR5); test: Binding constant in guinea pig tracheal spirals with LTE4; format: tissue-based; settings: Trachea
T2 sequence (whole entry): T1 sequence (Q2NNR5 whole entry)
Outline: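 Guinea pig tracheal spirals contracted with LTE4 as agonist. Antagonist KB derived from concentration-response curves and reported as -log(KB) (pKB); n = number of concentration-response curves.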

[5] = biological target: T2, Cysteinyl leukotriene receptor 1 (Cavia porcellus); test: Effective dose for the inhibition of percent protection from LTD4-induced dyspnea in a conscious guinea pig administered through oral route; format: functional
Outline: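 Conscious guinea pig dyspnea model with LTD4 challenge; percent protection from dyspnea plotted against dose (oral or intravenous). ED50 obtained by regression using at least three doses from the linear portion of the dose-response curve; SEM for percent protection was generally ≤25% at each dose.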

[6] = system: Cavia porcellus; test: (§1) ED50 (p.o.) / ED50 (i.v.) ratio of the compound; format: functional
Outline: (§2)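 Ratio of oral ED50 to intravenous ED50 from the conscious guinea pig LTD4-induced dyspnea model, used as an index of oral bioavailability.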

[7] = system: Cysteinyl leukotriene receptor (Cavia porcellus); test: Inhibition of percent protection from LTD4-induced dyspnea in a conscious guinea pig administered intravenously
[8] = system: Cavia porcellus; test: Percent inhibition of protection from LTD4-induced dyspnea in a conscious guinea pig administered through oral route at a dose of 3 umol/kg; format: functional
[9] = Compound was evaluated for clearance in rat; format: ADME, organism-based; settings: in vivo
[10] = organism: Rattus norvegicus; test: Compound was evaluated for the pharmacokinetic characters in Rat; format: ADME, organism-based; settings: in vivo
[11] = Compound was evaluated for the clearance in dog; format: ADME, organism-based, Canis lupus familiaris; settings: in vivo
[12] = Bioavailability in guinea pig; format: ADME, organism-based, Cavia porcellus; settings: in vivo
[13] = Compound was evaluated for the oral bioavailability in dog; format: ADME, organism-based, Canis lupus familiaris; settings: in vivo, read-out: Bioavailabiility
[14] = Clearance in guinea pig; format: ADME, organism-based, Cavia porcellus; settings: in vivo
[15] = biological target: Alpha-2 adrenergic receptor (Mus musculus) (UniProt P30545+Q01338+Q01337); test: Compound was evaluated for the selectivity of alpha 2 adrenergic receptors isolated from mouse vas deferens by displacing clonidine; format: functional, tissue-based
Outline: (§3)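 Isolated-tissue functional selectivity screen, run at a single standard concentration of 10 μM, recording any change in the response to the receptor agonist.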

[16] = biological target: Beta-1 adrenergic receptor (Cavia porcellus) (UniProt B0FL73); test: Compound was evaluated for the selectivity of Beta 1 adrenergic receptors isolated from guinea pig right atrium by displacing isoproterenol; format: functional, tissue-based; settings: Cardiac atrium; outline: as §3
Chain of Beta-1 adrenergic receptor (Cavia porcellus) (B0FL73 1-467): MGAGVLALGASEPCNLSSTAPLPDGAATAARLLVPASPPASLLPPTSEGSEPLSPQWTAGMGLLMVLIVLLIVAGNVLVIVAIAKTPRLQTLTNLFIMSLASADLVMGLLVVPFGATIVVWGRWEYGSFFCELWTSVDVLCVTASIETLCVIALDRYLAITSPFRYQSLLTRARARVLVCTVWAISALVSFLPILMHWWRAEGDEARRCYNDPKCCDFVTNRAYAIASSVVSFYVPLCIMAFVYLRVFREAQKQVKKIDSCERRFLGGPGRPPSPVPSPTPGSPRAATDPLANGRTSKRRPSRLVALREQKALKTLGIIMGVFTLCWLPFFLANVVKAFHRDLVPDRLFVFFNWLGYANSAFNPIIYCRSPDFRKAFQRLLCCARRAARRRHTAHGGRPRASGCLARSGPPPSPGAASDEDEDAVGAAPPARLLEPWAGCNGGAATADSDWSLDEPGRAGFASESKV

[17] = biological target: Histamine H1 receptor (Cavia porcellus) (UniProt P31389); test: Compound was evaluated for the selectivity of Histaminergic 1 receptor isolated from guinea pig ileum by displacing histamine; format: tissue-based; outline: as §3
Chain of Histamine H1 receptor (Cavia porcellus) (P31389 whole entry): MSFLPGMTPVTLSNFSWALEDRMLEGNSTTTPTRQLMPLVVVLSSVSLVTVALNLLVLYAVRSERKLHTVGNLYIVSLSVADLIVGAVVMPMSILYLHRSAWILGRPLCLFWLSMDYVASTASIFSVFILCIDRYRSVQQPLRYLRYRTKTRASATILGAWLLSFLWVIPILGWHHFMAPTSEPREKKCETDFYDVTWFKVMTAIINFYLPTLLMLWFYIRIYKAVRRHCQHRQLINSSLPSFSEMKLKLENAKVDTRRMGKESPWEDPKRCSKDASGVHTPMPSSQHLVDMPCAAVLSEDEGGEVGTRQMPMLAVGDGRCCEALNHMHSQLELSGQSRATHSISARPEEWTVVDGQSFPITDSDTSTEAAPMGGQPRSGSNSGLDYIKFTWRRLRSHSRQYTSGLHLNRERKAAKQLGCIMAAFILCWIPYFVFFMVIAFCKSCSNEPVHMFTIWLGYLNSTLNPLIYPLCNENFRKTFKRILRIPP

[18] = biological target: Muscarinic acetylcholine receptor (Homo sapiens) (UniProt P20309+P08173+P11229+P08172+P08912); test: Compound was evaluated for the selectivity of Muscarinic receptors isolated from guinea pig ileum by displacing acetylcholine; format: tissue-based; settings: Cavia porcellus, target entry is the homologue from another species; outline: as §3
[19] = biological target: Prostaglandin E2 receptor EP2 subtype (Homo sapiens) (UniProt P43116); test: Compound was evaluated for the selectivity of Prostaglandin 2 receptors isolated from guinea pig ileum by displacing PGE-2; format: tissue-based; settings: Cavia porcellus; Trachea; in the assay text read “guinea pig trachea” for “guinea pig ileum”; target entry is the homologue from another species; outline: as §3
Chain of Prostaglandin E2 receptor EP2 subtype (Homo sapiens) (P43116 whole entry): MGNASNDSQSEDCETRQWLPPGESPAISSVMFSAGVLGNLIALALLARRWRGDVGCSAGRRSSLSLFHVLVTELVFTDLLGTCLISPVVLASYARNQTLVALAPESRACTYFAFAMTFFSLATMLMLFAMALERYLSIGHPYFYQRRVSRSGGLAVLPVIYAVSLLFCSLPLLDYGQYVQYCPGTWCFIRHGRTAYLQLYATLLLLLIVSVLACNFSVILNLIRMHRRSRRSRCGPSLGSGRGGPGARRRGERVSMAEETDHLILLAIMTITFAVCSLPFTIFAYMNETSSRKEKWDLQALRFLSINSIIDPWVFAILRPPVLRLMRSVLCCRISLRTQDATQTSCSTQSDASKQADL

[20] = biological target: T3, Thromboxane A2 receptor (Rattus norvegicus) (UniProt P34978); test: Compound was evaluated for the selectivity of Thromboxane 1 receptors isolated from rat aorta by displacing U-46,619; format: functional, tissue-based; outline: as §3
T3 sequence (whole entry): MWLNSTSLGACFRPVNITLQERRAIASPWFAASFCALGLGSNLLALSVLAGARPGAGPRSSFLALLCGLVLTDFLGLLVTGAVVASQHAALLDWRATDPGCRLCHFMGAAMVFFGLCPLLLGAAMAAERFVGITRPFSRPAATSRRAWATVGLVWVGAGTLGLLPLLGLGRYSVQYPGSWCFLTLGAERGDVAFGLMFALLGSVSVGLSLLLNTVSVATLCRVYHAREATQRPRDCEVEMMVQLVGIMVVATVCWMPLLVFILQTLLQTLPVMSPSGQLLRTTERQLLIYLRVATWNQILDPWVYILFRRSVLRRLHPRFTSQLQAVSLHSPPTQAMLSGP

[21] = as §1; format: functional; outline: as §2
[22] = Compound was evaluated for the oral bioavailability in rat; format: ADME, organism-based; settings: in vivo, read-out: Bioavailabiility
[23] = biological target: T4, Prostaglandin E2 receptor EP1 subtype (Homo sapiens) (UniProt P34995); test: Compound was evaluated for the selectivity of Prostaglandin 1 receptors isolated from guinea pig ileum by displacing PGE-2; settings: Cavia porcellus, target entry is the homologue from another species
T4 sequence (whole entry): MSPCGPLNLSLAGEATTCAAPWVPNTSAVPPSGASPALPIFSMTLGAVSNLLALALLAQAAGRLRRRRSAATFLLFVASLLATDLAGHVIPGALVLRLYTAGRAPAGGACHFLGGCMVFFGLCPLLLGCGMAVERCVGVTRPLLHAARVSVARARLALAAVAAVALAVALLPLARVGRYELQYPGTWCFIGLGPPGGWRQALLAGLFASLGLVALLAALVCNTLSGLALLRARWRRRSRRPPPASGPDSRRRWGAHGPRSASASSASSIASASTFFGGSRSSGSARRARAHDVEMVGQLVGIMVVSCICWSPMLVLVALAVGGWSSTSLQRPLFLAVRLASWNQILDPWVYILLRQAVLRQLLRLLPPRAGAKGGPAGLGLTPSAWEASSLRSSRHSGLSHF

logP [1]	Ki [2]	pKB [4]	ED50 [5]	ED50 [7]	Compound	also measured
5.89	12 nM				COc1cc(C(=O)NS(=O)(=O)c2ccccc2C)ccc1Cc1cn(C)c2ccc(C(=O)NCC(C)C(F)(F)F)cc12 (stereo unspecified)	
5.53					CCC(CNC(=O)c1ccc2c(c1)c(Cc1ccc(C(=O)O)cc1OC)cn2C)CC(F)(F)F (stereo unspecified)	
	1.3 nM	8.6			COc1cc(C(=O)NS(=O)(=O)c2ccccc2C)ccc1Cc1cn(C)c2ccc(C(=O)NCC3CC(F)(F)C(F)(F)C3)cc12	inhibition in vivo at 3 µmol/kg [3]: 11%
5.85	5.2 nM	8.7	20 µmol/kg	1.39 µmol/kg	CCC(C)CNC(=O)c1ccc2c(c1)c(Cc1ccc(C(=O)NS(=O)(=O)c3ccccc3C)cc1OC)cn2C (stereo unspecified)	Ratio [6]: 14
6.45	5.3 nM	9.6	2.64 µmol/kg	0.047 µmol/kg	CCC(CNC(=O)c1ccc2c(c1)c(Cc1ccc(C(=O)NS(=O)(=O)c3ccccc3C)cc1OC)cn2C)CC(F)(F)F (stereo unspecified)	Ratio [6]: 56
6.3	7.3 nM				COc1cc(C(=O)NS(=O)(=O)c2ccccc2C)ccc1Cc1cn(C)c2ccc(C(=O)NCCC(C)C(F)(F)F)cc12 (stereo unspecified)	
	3.2 nM	8.4	19.2 µmol/kg	0.69 µmol/kg	COc1cc(C(=O)NS(=O)(=O)c2ccccc2C)ccc1Cc1cn(C)c2ccc(C(=O)NCC3CCCC3)cc12	Ratio [6]: 28
	7.7 nM				COc1cc(C(=O)NS(=O)(=O)c2ccccc2C)ccc1Cn1ccc2ccc(C(=O)NCC(C)CC(F)(F)F)cc21 (stereo unspecified)	
	7.5 nM	8.7			COc1cc(C(=O)NS(=O)(=O)c2ccccc2C)ccc1Cc1cn(C)c2ccc(C(=O)NCCCC(F)(F)F)cc12	
	4.7 nM	8	14.7 µmol/kg	1.09 µmol/kg	CCC(CC)CNC(=O)c1ccc2c(c1)c(Cc1ccc(C(=O)NS(=O)(=O)c3ccccc3C)cc1OC)cn2C	
	1.2 nM	9.3			COc1cc(C(=O)NS(=O)(=O)c2ccccc2C)ccc1Cc1cn(C)c2ccc(C(=O)NCCC(C(F)(F)F)C(F)(F)F)cc12	inhibition in vivo at 3 µmol/kg [8]: 19%
	0.44 nM	9.6	2.29 µmol/kg		COc1cc(C(=O)NS(=O)(=O)c2ccccc2C)ccc1Cn1cc(C)c2ccc(C(=O)NCC(C)CC(F)(F)F)cc21 (stereo unspecified)	
		9.67	0.54 µmol/kg		COc1cc(C(=O)NS(=O)(=O)c2ccccc2C)ccc1Cc1cn(C)c2ccc(NC(=O)OC3CCCC3)cc12	
	1.45 nM	9.28	3.73 µmol/kg	0.047 µmol/kg	COc1cc(C(=O)NS(=O)(=O)c2ccccc2C)ccc1Cc1cn(C)c2ccc(C(=O)NC[C@@H](C)CC(F)(F)F)cc12	clearance [9]: 1.67 mL/min/kg; Ratio [6]: 79; Pharmacokinetic [10]: 23%
	4.9 nM				COc1cc(C(=O)NS(=O)(=O)c2ccccc2Cl)ccc1Cn1cc(C)c2ccc(C(=O)NCC(C)CC(F)(F)F)cc21 (stereo unspecified)	
	0.42 nM	10.1	1.14 µmol/kg	0.022 µmol/kg	COc1cc(C(=O)NS(=O)(=O)c2ccccc2C)ccc1Cc1cn(C)c2ccc(C(=O)NC[C@H](C)CC(F)(F)F)cc12	clearance [11]: 5.17 mL/min/kg; bioavailability [12]: 15%; bioavailability [13]: 38%; clearance [14]: 14.2 mL/min/kg; clearance [9]: 1.17 mL/min/kg; pKB [15]: < 5; pKB [16]: < 5; pKB [17]: < 5; pKB [18]: < 5; pKB [19]: < 5; pKB [20]: < 5; Ratio [21]: 52; bioavailability [22]: 33%; pKB [23]: 5.23

— ChEMBL document CHEMBL1127645, “Synthesis, structure-activity relationships, and pharmacological evaluation of a series of fluorinated 3-benzyl-5-indolecarboxamides: identification of 4-[[5-[((2R)-2-methyl-4,4,4-trifluorobutyl)carbamoyl]-1-methyl indol- 3-yl]methyl]-3-methoxy-N-[(2-methylphenyl)sulfonyl]benzamide, a potent, …” (J Med Chem, 1994)
